Measurements taken from ChEMBL document CHEMBL1133522, “Chiral resolution, pharmacological characterization, and receptor docking of the noncompetitive mGlu1 receptor antagonist (+/-)-2-hydroxyimino- 1a, 2-dihydro-1H-7-oxacyclopropa[b]naphthalene-7a-carboxylic acid ethyl ester” (J Med Chem, 2000).

Key:
[1] = molecular target: T1, Metabotropic glutamate receptor 1 (Homo sapiens, UniProt Q13255); assay: Inhibition of Quisqualate-Induced PI Hydrolysis measured in CHO Metabotropic glutamate receptor 1 Expressing Cells; format: functional
In short: (§1)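 Human mGlu1b receptor, cloned and stably expressed in CHO cells. Inhibition of quisqualate-stimulated phosphoinositol hydrolysis. Each data point is a triplicate measurement from at least three independent experiments, given as mean ± SEM. Four-parameter logistic fit of concentration–response curves gives IC50 with 95% confidence intervals. Highest concentration tested was 30 µM, or 100 µM where solubility allowed.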
Target sequence in this assay (Q13255 whole entry): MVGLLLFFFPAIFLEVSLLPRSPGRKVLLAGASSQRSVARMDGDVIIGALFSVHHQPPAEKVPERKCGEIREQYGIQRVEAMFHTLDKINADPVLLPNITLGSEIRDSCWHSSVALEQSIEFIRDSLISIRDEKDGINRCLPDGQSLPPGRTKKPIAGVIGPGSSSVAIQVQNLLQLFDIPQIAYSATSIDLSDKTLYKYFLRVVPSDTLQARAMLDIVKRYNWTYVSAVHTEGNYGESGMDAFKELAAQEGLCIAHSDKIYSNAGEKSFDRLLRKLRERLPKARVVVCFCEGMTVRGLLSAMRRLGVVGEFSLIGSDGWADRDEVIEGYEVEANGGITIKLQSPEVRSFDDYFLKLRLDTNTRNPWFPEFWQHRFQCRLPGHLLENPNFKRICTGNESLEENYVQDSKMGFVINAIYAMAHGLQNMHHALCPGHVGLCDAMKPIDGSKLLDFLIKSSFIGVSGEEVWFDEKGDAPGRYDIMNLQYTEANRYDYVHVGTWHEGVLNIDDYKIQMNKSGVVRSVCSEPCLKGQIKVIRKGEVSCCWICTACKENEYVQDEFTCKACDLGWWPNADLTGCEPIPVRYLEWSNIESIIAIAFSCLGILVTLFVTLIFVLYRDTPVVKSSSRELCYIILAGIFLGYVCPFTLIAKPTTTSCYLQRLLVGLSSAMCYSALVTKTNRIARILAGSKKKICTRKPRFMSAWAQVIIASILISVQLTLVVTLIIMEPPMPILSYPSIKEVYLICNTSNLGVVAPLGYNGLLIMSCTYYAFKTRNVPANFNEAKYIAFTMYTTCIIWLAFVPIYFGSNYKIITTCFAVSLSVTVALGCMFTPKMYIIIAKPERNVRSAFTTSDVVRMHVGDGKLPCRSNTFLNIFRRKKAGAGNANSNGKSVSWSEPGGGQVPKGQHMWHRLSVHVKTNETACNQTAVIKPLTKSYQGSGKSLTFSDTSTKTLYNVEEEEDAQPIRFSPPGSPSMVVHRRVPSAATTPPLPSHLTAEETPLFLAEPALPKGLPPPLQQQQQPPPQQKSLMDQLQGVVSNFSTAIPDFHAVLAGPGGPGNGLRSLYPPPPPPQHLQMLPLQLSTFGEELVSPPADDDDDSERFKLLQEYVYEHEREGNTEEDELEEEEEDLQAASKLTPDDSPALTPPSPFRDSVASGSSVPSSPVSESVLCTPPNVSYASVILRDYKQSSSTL

[2] = molecular target: T1, Metabotropic glutamate receptor 1; assay: Inhibition of Quisqualate-Induced PI Hydrolysis measured in CHO Metabotropic glutamate receptor 1 Expressing Cells at a concentration of 30 uM; ne means No effect; format: functional; in short: as §1
Target sequence in this assay (Q13255 whole entry): as above

[3] = molecular target: T1, Metabotropic glutamate receptor 1; conditions: CHO; 100 uM
Target sequence in this assay (Q13255 19-1194 limits assumed): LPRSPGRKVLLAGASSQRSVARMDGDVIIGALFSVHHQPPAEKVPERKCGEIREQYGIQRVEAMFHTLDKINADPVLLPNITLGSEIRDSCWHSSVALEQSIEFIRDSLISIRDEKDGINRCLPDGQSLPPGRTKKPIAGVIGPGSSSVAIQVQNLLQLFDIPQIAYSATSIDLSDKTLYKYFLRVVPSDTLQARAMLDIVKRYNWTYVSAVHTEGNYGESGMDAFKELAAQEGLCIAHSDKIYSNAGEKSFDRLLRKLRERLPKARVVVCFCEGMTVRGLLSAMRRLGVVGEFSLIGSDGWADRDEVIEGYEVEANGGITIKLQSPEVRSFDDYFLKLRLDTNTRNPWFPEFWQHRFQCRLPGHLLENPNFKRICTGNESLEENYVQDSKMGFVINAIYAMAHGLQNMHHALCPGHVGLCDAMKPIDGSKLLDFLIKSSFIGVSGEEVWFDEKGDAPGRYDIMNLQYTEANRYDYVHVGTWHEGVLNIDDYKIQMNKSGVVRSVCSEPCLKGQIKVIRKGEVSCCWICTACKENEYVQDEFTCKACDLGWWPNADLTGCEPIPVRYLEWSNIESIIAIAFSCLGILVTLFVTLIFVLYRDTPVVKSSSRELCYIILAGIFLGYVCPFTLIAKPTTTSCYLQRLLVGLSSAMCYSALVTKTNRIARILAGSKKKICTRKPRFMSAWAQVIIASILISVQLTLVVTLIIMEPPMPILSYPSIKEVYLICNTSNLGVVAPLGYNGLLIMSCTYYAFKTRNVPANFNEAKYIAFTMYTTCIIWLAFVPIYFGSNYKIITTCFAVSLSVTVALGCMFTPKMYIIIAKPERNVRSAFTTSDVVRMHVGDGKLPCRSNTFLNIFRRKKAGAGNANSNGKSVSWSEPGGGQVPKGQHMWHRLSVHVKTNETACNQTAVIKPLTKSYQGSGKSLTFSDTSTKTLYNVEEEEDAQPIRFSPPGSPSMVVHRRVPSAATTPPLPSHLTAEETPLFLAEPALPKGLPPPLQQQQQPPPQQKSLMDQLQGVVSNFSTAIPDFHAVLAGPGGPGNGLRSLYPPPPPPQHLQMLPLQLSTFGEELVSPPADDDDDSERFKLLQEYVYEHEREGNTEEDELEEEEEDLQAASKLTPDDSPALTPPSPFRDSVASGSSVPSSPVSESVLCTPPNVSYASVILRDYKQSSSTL

Row | Structure (SMILES) | IC50 [1] [nM] | IC50 [2] | inhibition [3] [%]
1 | CCOC(=O)[C@]12C[C@H]1/C(=N\O)c1ccccc1O2 | 1500 |  | 
2 | CCOC(=O)C12CC1/C(=N\O)c1ccccc1O2 (racemic) | 3400 |  | 
3 | CCOC(=O)[C@@]12CC1/C(=N\O)c1ccccc1O2 (stereo partly drawn) |  | Not Active | 53

Continued, values first:

Row | IC50 [1] [nM] | IC50 [2] | inhibition [3] [%] | Structure (SMILES)
4 |  | Not Active |  | COC(=O)[C@@H](Cc1ccccc1)NC(=O)[C@@]12C[C@@H]1/C(=N\O)c1ccccc1O2
5 | 1200 |  |  | COC(=O)[C@H](Cc1ccccc1)NC(=O)C12CC1/C(=N\O)c1ccccc1O2 (mixture of isomers)
6 | 1400 |  |  | COC(=O)[C@@H](Cc1ccccc1)NC(=O)C12CC1/C(=N\O)c1ccccc1O2 (mixture of isomers)
7 | 430 |  |  | COC(=O)[C@H](Cc1ccccc1)NC(=O)[C@]12C[C@H]1/C(=N\O)c1ccccc1O2
